Source: ChEMBL document CHEMBL4376818, “Discovery of Novel Pyrazolo-pyridone DCN1 Inhibitors Controlling Cullin Neddylation” (J Med Chem, 2019)
≈ marks a conversion by molar mass, not a printed value. Calls of active or inactive are those of the source. The calls are words filed in the database; no cut-off is given here.

Columns and labels:
[1] = target: DCN1-like protein 1/NEDD8-conjugating enzyme Ubc12 (Homo sapiens, UniProt Q96GG9); assay: Inhibition of biotinylated DCN1 (unknown origin) - AlexaFluor488 labelled UBE2M (unknown origin) protein-protein interaction after 1 hr by TR-FRET assay
BJ = assay: Cytotoxicity against human BJ cells assessed as cell growth inhibition after 72 hrs by Celltiter-Glo assay; format: cell-based
Summary of the method: (§1)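 Cells were seeded overnight at 37 °C, 5% CO2, at densities validated for logarithmic growth (BJ 1000 cells/well, HCC95 600 cells/well), then treated with ten 3-fold serial dilutions from DMSO stocks for 72 h. […] Fit on a semi-log plot; ≥3 technical and 2 biological replicates.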

HCC95 [2] = assay: Cytotoxicity against human HCC95 cells overexpressing DCN1 assessed as cell growth inhibition after 72 hrs by Celltiter-Glo assay; format: cell-based; conditions: HCC95, 72 h; summary of the method: as §1
[3] = Half life in mouse microsomes at 0.8 uM; format: ADME, Microsome
Summary of the method: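 Oxidative metabolic stability in murine liver microsomes, drug at 0.8 µM. Half-life is reported as mean ± SD from at least one independent experiment run in triplicate.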

[4] = Kinetic aqueous solubility of compound at pH 7.4; format: physicochemical; conditions: buffer, read-out: Kinetic_solubility
Summary of the method: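 Kinetic aqueous solubility was measured in pH 7.4 buffer. Values are reported as means ± standard deviation from at least one independent experiment run in triplicate.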

[5] = target: DCN1-like protein 2 (Homo sapiens) (UniProt Q6PH85); assay: Inhibition of DCN2 (unknown origin) assessed as decrease in DCN1-stimulated NEDD8 transfer from UBE2M to CUL2 at 10 uM after 10 sec by pulse-chase assay
[6] = target: T1, DCN1-like protein 3 (Homo sapiens) (UniProt Q8IWE4); assay: Inhibition of DCN3 (unknown origin) assessed as decrease in DCN1-stimulated NEDD8 transfer from UBE2M to CUL2 at 120 uM after 10 sec by pulse-chase assay
T1 sequence (whole entry): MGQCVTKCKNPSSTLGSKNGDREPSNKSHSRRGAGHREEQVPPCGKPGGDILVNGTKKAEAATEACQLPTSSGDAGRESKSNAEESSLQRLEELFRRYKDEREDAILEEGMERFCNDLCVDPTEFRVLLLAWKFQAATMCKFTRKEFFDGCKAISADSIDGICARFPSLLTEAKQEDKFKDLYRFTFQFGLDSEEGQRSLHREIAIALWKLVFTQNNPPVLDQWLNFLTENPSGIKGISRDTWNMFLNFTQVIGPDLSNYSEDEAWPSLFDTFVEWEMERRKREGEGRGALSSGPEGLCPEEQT

[7] = target: T2, DCN1-like protein 4 (Homo sapiens) (UniProt Q92564); assay: Inhibition of DCN4 (unknown origin) assessed as decrease in DCN1-stimulated NEDD8 transfer from UBE2M to CUL2 at 60 uM after 10 sec by pulse-chase assay
T2 sequence (whole entry): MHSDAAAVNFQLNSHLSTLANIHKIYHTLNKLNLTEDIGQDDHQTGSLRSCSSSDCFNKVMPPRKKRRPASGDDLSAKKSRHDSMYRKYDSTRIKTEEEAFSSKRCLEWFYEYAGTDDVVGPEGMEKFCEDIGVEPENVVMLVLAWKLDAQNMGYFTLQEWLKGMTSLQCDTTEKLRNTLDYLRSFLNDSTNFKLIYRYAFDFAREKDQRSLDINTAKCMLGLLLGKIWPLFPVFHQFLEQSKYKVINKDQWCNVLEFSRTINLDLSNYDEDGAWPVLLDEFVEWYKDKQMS

[8] = target: T3, DCN1-like protein 5 (Homo sapiens) (UniProt Q9BTE7); assay: Inhibition of DCN5 (unknown origin) assessed as decrease in DCN1-stimulated NEDD8 transfer from UBE2M to CUL2 at 60 uM after 10 sec by pulse-chase assay
T3 sequence (whole entry): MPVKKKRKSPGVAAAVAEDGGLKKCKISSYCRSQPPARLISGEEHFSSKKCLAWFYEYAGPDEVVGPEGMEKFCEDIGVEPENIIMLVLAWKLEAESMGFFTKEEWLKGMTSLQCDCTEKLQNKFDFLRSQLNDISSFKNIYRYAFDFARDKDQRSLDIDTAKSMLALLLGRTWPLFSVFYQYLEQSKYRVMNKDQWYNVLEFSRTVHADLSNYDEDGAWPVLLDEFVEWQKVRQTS

HCC95 [9] = assay: Induction of ROS generation in human HCC95 cells at 30 uM after 5 hrs by H2DCFDA dye based fluorescence assay; format: functional, cell-based
Summary of the method: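 HCC95 cells were seeded at 25,000 cells/well and incubated overnight. They were PBS-washed, loaded with DCFDA for 45 min at 37 °C in the dark, washed twice, then exposed to compound in buffer for 5 h at 37 °C in the dark. Fluorescence was read at Ex/Em 485/535 nm.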

Sequence of DCN1-like protein 1/NEDD8-conjugating enzyme Ubc12 (Q96GG9 whole entry): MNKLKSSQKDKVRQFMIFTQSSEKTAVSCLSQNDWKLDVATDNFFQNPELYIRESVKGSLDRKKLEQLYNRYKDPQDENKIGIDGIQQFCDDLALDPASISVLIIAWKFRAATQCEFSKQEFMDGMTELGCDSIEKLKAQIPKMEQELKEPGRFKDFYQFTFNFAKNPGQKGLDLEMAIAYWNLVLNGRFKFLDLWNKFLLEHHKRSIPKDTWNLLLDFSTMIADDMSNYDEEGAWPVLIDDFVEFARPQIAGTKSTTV
Sequence of DCN1-like protein 1/NEDD8-conjugating enzyme Ubc12 (P61081 whole entry, further chain): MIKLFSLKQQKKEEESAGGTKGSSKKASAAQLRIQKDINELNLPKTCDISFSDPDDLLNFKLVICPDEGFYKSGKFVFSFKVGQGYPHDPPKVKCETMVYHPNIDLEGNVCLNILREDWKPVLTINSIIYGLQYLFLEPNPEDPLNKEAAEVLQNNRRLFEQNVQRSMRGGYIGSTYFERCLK
Sequence of DCN1-like protein 2 (Homo sapiens) (Q6PH85 whole entry): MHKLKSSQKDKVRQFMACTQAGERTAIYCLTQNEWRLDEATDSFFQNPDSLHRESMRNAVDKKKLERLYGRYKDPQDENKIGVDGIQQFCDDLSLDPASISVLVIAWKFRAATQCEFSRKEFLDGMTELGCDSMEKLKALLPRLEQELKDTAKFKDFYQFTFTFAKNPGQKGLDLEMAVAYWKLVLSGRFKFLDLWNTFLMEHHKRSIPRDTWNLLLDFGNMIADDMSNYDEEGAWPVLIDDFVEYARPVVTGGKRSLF

SMILES: CCN1C(=O)[C@@H](NC(=O)c2cccc(C)c2)[C@@H](c2ccc(F)cc2)c2c(C)nn(C3CCCC3)c21
- IC50 [1]: 0.8 µM

SMILES: Cc1cccc(C(=O)N[C@@H]2C(=O)Nc3c(c(C)nn3C(C)(C)C)[C@@H]2c2ccc(F)cc2)c1
- IC50 [1]: 0.5 µM

SMILES: Cc1ccc(C(=O)N[C@@H]2C(=O)Nc3c(c(C)nn3-c3ccccc3)[C@@H]2c2ccc(F)cc2)cc1
- IC50 [1]: > 15 µM

SMILES: Cc1cccc(C(=O)N[C@@H]2C(=O)Nc3c(c(C)nn3-c3ccccc3)[C@@H]2Cc2ccccc2)c1
- IC50 [1]: 3 µM

SMILES: CC(=O)CN1C(=O)[C@@H](NC(=O)c2cccc(C)c2)[C@@H](c2ccc(F)cc2)c2c(C)nn(-c3ccccc3)c21
- IC50 [1]: 7.1 µM

SMILES: Cc1cncc(C(=O)N[C@@H]2C(=O)Nc3c(c(C)nn3-c3ccccc3)[C@@H]2c2ccc(F)cc2)c1
- IC50 [1]: > 15 µM

SMILES: CCCn1nc(C)c2c1NC(=O)[C@@H](NC(=O)c1cccc(C)c1)[C@H]2c1ccc(F)cc1
- IC50 [1]: 1.2 µM

SMILES: CCCn1nc(C)c2c1N(CC)C(=O)[C@@H](NC(=O)c1cccc(C)c1)[C@H]2c1ccc(F)cc1 (racemic)
- IC50 [1]: 0.2 µM
- EC50 (BJ): > 25 µM
- EC50 (HCC95 [2]): > 25 µM
- half-life at 0.8 µM [3]: < 6 min
- solubility kinetic [4]: 10.9 µM (≈ 4.89 µg/mL)

SMILES: Cc1nn(-c2ccccc2)c2c1[C@H](c1ccc(F)cc1)[C@H](NC(=O)c1cccc(C(C)(C)C)c1)C(=O)N2
- IC50 [1]: > 15 µM

SMILES: Cc1cccc(C(=O)N[C@@H]2C(=O)Nc3c(c(C)nn3-c3ccccc3)[C@@H]2c2cccnc2)c1
- IC50 [1]: > 15 µM

SMILES: CCCN1C(=O)[C@@H](NC(=O)c2cccc(C)c2)[C@@H](c2ccc(F)cc2)c2c1nn(CCC)c2C
- EC50 (BJ): > 25 µM
- EC50 (HCC95 [2]): > 25 µM

SMILES: CCOC1=Nc2c(c(C)nn2-c2ccccc2)[C@H](c2ccc(F)cc2)[C@@H]1NC(=O)c1cccc(C)c1
- EC50 (BJ): > 25 µM
- EC50 (HCC95 [2]): > 25 µM

SMILES: CCN1C(=O)[C@@H](NC(=O)c2cccc(C)c2)[C@@H](c2ccc(F)cc2)c2c(C)nn(-c3ccccc3)c21 (relative stereo)
- EC50 (BJ): > 25 µM
- EC50 (HCC95 [2]): > 25 µM
- inhibition [5]: Active
- inhibition [6]: inactive
- inhibition [7]: inactive
- inhibition [8]: inactive
- Activity (HCC95 [9]): inactive

SMILES: Cc1ccc([C@H]2c3c(C)nn(-c4ccccc4)c3NC(=O)[C@H]2NC(=O)c2cccc(C)c2)cc1 (relative stereo)
- IC50 [1]: 5.1 µM
- EC50 (BJ): > 25 µM
- EC50 (HCC95 [2]): > 25 µM
- half-life at 0.8 µM [3]: 18 min
- solubility kinetic [4]: 1.1 µM (≈ 0.496 µg/mL)

SMILES: Cc1nn(-c2ccccc2)c2c1[C@H](c1ccc(F)cc1)[C@H](NC(=O)c1ccc(Cl)c(Cl)c1)C(=O)N2
- IC50 [1]: > 15 µM

SMILES: Cc1cccc(C(=O)N[C@@H]2C(=O)N(C)c3c(c(C)nn3C(C)(C)C)[C@@H]2c2ccc(F)cc2)c1
- IC50 [1]: 2.3 µM

SMILES: CCn1nc(C)c2c1NC(=O)[C@@H](NC(=O)c1cccc(C)c1)[C@H]2c1ccc(F)cc1 (racemic)
- EC50 (BJ): > 25 µM
- EC50 (HCC95 [2]): > 25 µM
- half-life at 0.8 µM [3]: 36 min
- solubility kinetic [4]: 92.8 µM (≈ 37.7 µg/mL)

SMILES: Cc1cccc(C(=O)N[C@@H]2C(=O)Nc3c(c(C)nn3-c3ccccc3)[C@@H]2c2cccc(F)c2)c1
- IC50 [1]: 7.1 µM

SMILES: Cc1cccc(C(=O)N[C@@H]2C(=O)Nc3c(c(C)nn3C3CCCC3)[C@@H]2c2ccc(F)cc2)c1 (racemic)
- IC50 [1]: 0.3 µM
- EC50 (BJ): > 25 µM
- EC50 (HCC95 [2]): > 25 µM
- half-life at 0.8 µM [3]: 30 min
- solubility kinetic [4]: 17.1 µM (≈ 7.64 µg/mL)

SMILES: CCN1C(=O)[C@@H](NC(=O)c2cccc(C)c2)[C@@H](c2ccc(F)cc2)c2c(C)nn(C3CC3)c21 (racemic)
- IC50 [1]: 0.2 µM
- EC50 (BJ): > 25 µM
- EC50 (HCC95 [2]): > 25 µM
- half-life at 0.8 µM [3]: < 6 min
- solubility kinetic [4]: 46.1 µM (≈ 20.6 µg/mL)

SMILES: Cc1cccc(C(=O)N[C@@H]2C(=O)Nc3c(c(C)nn3-c3ccccc3)[C@@H]2C2CCCCC2)c1
- IC50 [1]: 1.3 µM

SMILES: Cc1cccc(C(=O)N[C@@H]2C(=O)Nc3n[nH]c(C)c3[C@@H]2c2ccc(F)cc2)c1
- IC50 [1]: > 15 µM

SMILES: CCCCN1CCC(N(Cc2ccccc2)C(=O)Nc2ccc(Cl)c(Cl)c2)CC1
- Activity (HCC95 [9]): inactive

SMILES: Cc1cccc(C(=O)N[C@@H]2C(=O)N(C(C)C)c3c(c(C)nn3-c3ccccc3)[C@@H]2c2ccc(F)cc2)c1
- IC50 [1]: 4.1 µM

SMILES: Cc1cccc(C(=O)N[C@@H]2C(=O)Nc3c(c(C)nn3-c3ccccn3)[C@@H]2c2ccc(F)cc2)c1
- IC50 [1]: > 15 µM

SMILES: Cc1cccc(C(=O)N[C@H]2C(=O)Nc3c(c(C)nn3-c3ccccc3)[C@@H]2c2ccc(F)cc2)c1 (racemic)
- EC50 (BJ): > 25 µM
- EC50 (HCC95 [2]): > 25 µM
- Activity (HCC95 [9]): inactive

SMILES: Cc1cccc(C(=O)N[C@@H]2C(=O)Nc3c(c(C)nn3-c3ccccc3)[C@@H]2c2ccc(F)cc2)c1 (racemic)
- IC50 [1]: 1.4 µM
- EC50 (BJ): > 25 µM
- EC50 (HCC95 [2]): > 25 µM
- half-life at 0.8 µM [3]: 66 min
- solubility kinetic [4]: 5.5 µM (≈ 2.5 µg/mL)

SMILES: Cc1nn(-c2ccccc2)c2c1[C@H](c1ccc(F)cc1)[C@H](NC(=O)c1ccccc1)C(=O)N2
- IC50 [1]: 13 µM

SMILES: Cc1cccc(C(=O)N[C@@H]2C(=O)Nc3c(c(C)nn3Cc3ccccc3)[C@@H]2c2ccc(F)cc2)c1
- IC50 [1]: > 15 µM

SMILES: CCC[C@H]1c2c(C)nn(-c3ccccc3)c2NC(=O)[C@H]1NC(=O)c1cccc(C)c1
- IC50 [1]: 3.1 µM

SMILES: CCC(C)n1nc(C)c2c1NC(=O)[C@@H](NC(=O)c1cccc(C)c1)[C@H]2c1ccc(F)cc1 (stereo in doubt; 22b)
- IC50 [1]: 0.6 µM

SMILES: Cc1ccccc1C(=O)N[C@@H]1C(=O)Nc2c(c(C)nn2-c2ccccc2)[C@@H]1c1ccc(F)cc1
- IC50 [1]: > 15 µM

SMILES: CC(=O)N1C(=O)[C@@H](NC(=O)c2cccc(C)c2)[C@@H](c2ccc(F)cc2)c2c(C)nn(-c3ccccc3)c21
- IC50 [1]: 5.6 µM

SMILES: Cc1cccc(C(=O)N[C@@H]2C(=O)Nc3c(c(C)nn3-c3ccccc3)[C@@H]2c2ccc(F)nc2)c1
- IC50 [1]: 3.5 µM

SMILES: Cc1cccc(C(=O)N[C@@H]2C(=O)Nc3c(c(C)nn3-c3ccccc3)[C@@H]2c2ccccc2)c1
- IC50 [1]: 4 µM

SMILES: Cc1cccc(C(=O)N[C@@H]2C(=O)Nc3c(c(C)nn3C3CC3)[C@@H]2c2ccc(F)cc2)c1
- IC50 [1]: 2 µM

SMILES: Cc1nn(-c2ccccc2)c2c1[C@H](c1ccc(F)cc1)[C@H](NC(=O)c1cccc(I)c1)C(=O)N2
- IC50 [1]: 7.1 µM

SMILES: CCC(C)n1nc(C)c2c1NC(=O)[C@@H](NC(=O)c1cccc(C)c1)[C@H]2c1ccc(F)cc1 (stereo in doubt; 22a)
- IC50 [1]: 0.7 µM
